High-throughput results: PubChem BioAssay, The Scripps Research Institute Molecular Screening Center
This is a sample that favours compounds with a hit; in the whole collection about 1.8% have one here.
CHRM5 antagonist: antagonists of human muscarinic M5 receptor (CHRM5); P08912; CHO-hM5 cells, Fluo-8 calcium fluorescence, ACh EC80; inhibition, % at 3 µM; 360,000 compounds, 0.59% hits; AID 624040;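 active = inhibition above a per-plate cutoff, the mean of that plate's test compounds plus 3 SD, cut at about 27% in these data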
Target sequence (P08912 whole entry, looked up): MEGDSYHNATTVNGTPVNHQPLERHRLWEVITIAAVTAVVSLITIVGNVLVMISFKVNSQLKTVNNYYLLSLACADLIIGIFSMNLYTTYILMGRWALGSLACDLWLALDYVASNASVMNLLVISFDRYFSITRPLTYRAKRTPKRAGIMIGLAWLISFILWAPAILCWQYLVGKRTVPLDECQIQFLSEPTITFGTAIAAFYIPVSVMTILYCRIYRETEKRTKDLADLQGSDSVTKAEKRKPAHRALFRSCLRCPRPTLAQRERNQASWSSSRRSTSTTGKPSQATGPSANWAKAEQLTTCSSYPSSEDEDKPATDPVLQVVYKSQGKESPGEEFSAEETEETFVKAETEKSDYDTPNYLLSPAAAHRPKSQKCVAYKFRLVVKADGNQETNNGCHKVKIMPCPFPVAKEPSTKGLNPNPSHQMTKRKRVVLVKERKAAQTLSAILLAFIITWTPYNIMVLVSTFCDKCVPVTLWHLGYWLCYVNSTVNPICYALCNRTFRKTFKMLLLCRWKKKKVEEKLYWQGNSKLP
CHRM5 PAM: CHRM5 positive allosteric modulation; P08912; CHO-K1 hM5, Fluo-8 calcium, ACh EC20 PAM; 0% = ACh EC20, 100% = ACh EC100; activation, % at 3 µM; 360,000 compounds, 0.3% hits;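 active = activation above the run cutoff, the mean activation of all test compounds plus 3 SD, cut at about 18% in these data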
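Test system: CHO-K1 hM5 cells / Doses: single-point, 3 µM nominal / Times: Post-acetylcholine fluorescence recording 140 s / Technique: Fluo-8 calcium fluorescence / Measure: Max/basal fluorescence ratio as % of EC20–EC100 ACh window / Benchmarks: low control EC20 acetylcholine (0%), high control EC100 acetylcholine (100%) / Replicates: one well per compound, no replicates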
M4 ag: agonists of human muscarinic M4 receptor (CHRM4); P08173; CHO-K1 hM4/Gqi5, Fluo-8 calcium fluorescence; vehicle 0%, full acetylcholine response 100%; activation, % at 3 µM; 360,000 compounds, 0.14% hits; AID 624127;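 active = activation above the run mean over all test wells plus 3 SD, cut at about 32% in these data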;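 note: peak over basal fluorescence ratio per well then scaled between controls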
CHRM5 agonist: agonists of human muscarinic M5 receptor (CHRM5); P08912; CHO-K1 hM5 cells, Fluo-8 calcium fluorescence; 0% DMSO wells, 100% maximal acetylcholine response; activation, % at 3 µM; 360,000 compounds, 0.19% hits; AID 624037;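 active = activation above the run's mean over test compounds plus 3 SD, cut at about 23% in these data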;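 note: signal is peak over basal fluorescence ratio across the kinetic read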
CHRM4 PAM: positive allosteric modulators of human muscarinic M4 receptor; 360,000 compounds, 0.4% hits; activation, % at 3 µM; CHO-K1 hM4/Gqi5, Fluo-8 calcium fluorescence, ACh EC20; 0% = ACh EC20, 100% = maximal ACh;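 active = activation above its plate's cutoff, the mean activation of sample wells plus 3 SD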
CHRM4 antagonist: antagonists of human muscarinic M4 receptor (CHRM4); inhibition, % at 3 µM; AID 624125; CHO-hM4 cells, ACh EC80, Fluo-8 calcium fluorescence; P08173; 360,000 compounds, 0.73% hits;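 active = inhibition above its plate's cutoff, the mean inhibition of sample wells plus 3 SD, cut at about 27% in these data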
Large screens that a line does not name were inactive; ! = not confirmed by another sample.

COc1ccc(CN2CCC(Cc3ccccc3)CC2)cc1OC	none
Cc1cccc(C2(c3cccc(C)c3)CC2C(=O)Nc2ccc([N+](=O)[O-])cc2O)c1 (stereo not drawn)	CHRM5 antagonist 32.8, CHRM4 antagonist 27.2
COc1ccccc1NC(=O)CN(Cc1ccco1)C(=O)c1ccc(Cl)nc1	none
CC(CNc1nc2ccc(Cl)cc2n2cnnc12)c1ccccc1 (stereo not drawn)	none
CN(CC1COCCO1)C(=O)c1cc(COc2c(F)cccc2F)on1 (stereo not drawn)	CHRM4 PAM 23
COc1ccc([C@@H]2CC=C(C(=O)O)[C@H](c3ccc(F)cc3)N2S(=O)(=O)c2ccccc2C)cc1	none
COc1ccc(C2=NS(=O)(=O)N(C)C(C(=O)N3CCC(C(N)=O)CC3)=C2)cc1	CHRM4 antagonist 33.9
COc1cccc(COC(=O)C2CCN(C(=O)c3ccc(F)cc3)CC2)c1OC	none
COc1ccc(C2Nc3cc(OC)ccc3-n3cccc32)cc1 (stereo not drawn)	CHRM4 PAM 17
O=C(COC(=O)c1cccnc1Cl)Nc1cc(S(=O)(=O)N2CCCCCC2)ccc1Cl	none
COc1ccc(CC(=O)Oc2ccc(C(C)C)cc2)cc1S(=O)(=O)N1CCOCC1	none
CC(=O)Nc1ccc(OCC(=O)c2cc(C)ccc2C)cc1	CHRM4 PAM 19.1
CC(=O)Nc1c(NC(C)C)c2ccccc2oc1=O	CHRM5 PAM 22
CCOC(=O)C1CCC(CNCc2ccc(Cl)cc2)CC1 (stereo not drawn)	CHRM4 antagonist 41.9
COc1ccccc1CN1CCC(CNS(=O)(=O)c2cc(-c3onc(C)c3C)ccc2OC)CC1	CHRM4 antagonist 42.3
C[C@@H]1CCCCO[C@H](CN(C)S(=O)(=O)c2ccc(F)cc2)[C@@H](C)CN([C@H](C)CO)C(=O)c2cc(NC(=O)Nc3ccc(C(F)(F)F)cc3)ccc2O1	none
Cc1nc2ccn(Cc3ccccc3)c(=O)c2cc1C(=O)N1CCN(c2ccccc2)CC1	CHRM4 PAM 14
O=S(=O)(c1ccccc1)N1CCN(c2ccccc2)CC1	none
O=C(O)c1ccc(CSc2nnc(COc3ccccc3)o2)cc1	none
COc1ccc2c(c1)OC[C@H]1[C@H]2N2C(=O)c3cc(C)ccc3NC(=O)[C@@]2(C)[C@H]1c1ccccc1	none
C1CC2CN(c3nc4nonc4nc3N3CCSCC3)CCN2C1 (stereo not drawn)	none
CCOC(=O)Nc1ccc2c(c1)N(C(=O)CN(CC)CC)c1ccccc1CC2	CHRM4 antagonist 32
CC(=O)Nc1cccc(NC(=O)C2CCCN2C(=O)Nc2cccc(F)c2)c1 (stereo not drawn)	CHRM5 PAM 21
CC(=O)O[C@]1(C(C)=O)CCC2C3C=C(C)C4=CC(=O)CC[C@]4(C)C3CC[C@@]21C (stereo partly drawn)	none
COc1cccc(/C=C2\CCCCC2=O)c1	CHRM5 PAM 31.2
O=C(N/N=C\c1c(O)ccc2ccccc12)c1cncc(Br)c1	M4 ag 38.0, CHRM5 agonist 67.0
COC(=O)Cc1ccc(OC2(C)CCN(Cc3csc4ccccc34)C2)cc1 (stereo not drawn)	CHRM4 antagonist 54.2
OC(c1ccc2ccccc2c1)c1ncc(-c2ccc(C(F)(F)F)cc2)[nH]1 (stereo not drawn)	none
COC(=O)c1cn(Cc2ccccc2C)nn1	CHRM4 PAM 22
CC(=O)Nc1ccc(Sc2ccc([N+](=O)[O-])o2)cc1	none
N=C1C(c2ccccc2)=C(O)CN1CCO	CHRM4 PAM 17
O=C(NCc1cccs1)c1cc(S(=O)(=O)N2CCOCC2)ccc1N1CCCC1	none
COc1ccc(C2/C=C\CN(C(=O)c3ccc(C)cc3)CC(=O)N2Cc2ccc(F)cc2)cc1 (stereo not drawn)	CHRM5 PAM 18
Cc1ccc(NC(=S)NC2CCSc3ccccc32)cc1 (stereo not drawn)	CHRM5 antagonist 49, CHRM4 antagonist 75
CCOC(=O)COc1ccc(S(=O)(=O)N2CCN(c3ccc(OC)cc3)CC2)cc1	CHRM5 antagonist 33
COc1ccc(NC(=O)c2ccccc2NS(=O)(=O)c2ccc(CNC(C)=O)cc2)c(OC)c1	none
C[C@@H]1CN([C@@H](C)CO)C(=O)c2cc(Br)cnc2O[C@H]1CN(C)C(=O)NC1CCCC1	none
CCCCNC(=O)CSc1nc2ccc(Nc3nc(N4CCOCC4)nc(N4CCOCC4)n3)cc2s1	none
O=C(CSc1nnc(Cc2ccccc2)c(=O)[nH]1)Nc1ccccc1	none
O=C(NC1CCCCC1)C(c1ccc(F)cc1)N(C(=O)c1csnn1)C1CC1 (stereo not drawn)	CHRM4 PAM 19.4
Cc1noc(C)c1S(=O)(=O)Nc1ccc2c(c1)C(=O)N([C@H](C)CO)C[C@H](C)[C@@H](CN(C)S(=O)(=O)c1ccc(F)cc1)O2	none
Cc1ccc(N2C(=O)CSC2c2c(F)cccc2Cl)cc1 (stereo not drawn)	CHRM5 antagonist 68, CHRM4 antagonist 86
CCN(CC)CCCNC(=O)C1c2ccccc2Oc2ccccc21	CHRM5 antagonist 28
CCc1c(C)c2ccc(OCC(=O)N(C)C)c(C)c2oc1=O	none
C/C(CC1CC2=C(CC1(C)C)C(C)(C)CCC2)=N\NC(N)=S (stereo not drawn)	CHRM4 PAM 42.9
CC(c1nc2ccccc2[nH]1)N(C(=O)C1=NNC(=O)CC1)c1ccccc1 (stereo not drawn)	none
O=C1C=CC2(C=C1)O[C@H](Cc1ccccc1)[C@@H](Cc1ccccc1)O2	CHRM4 antagonist 62.0
O=C(NCc1cccnc1)c1cc(C2CCCCN2C(=O)c2ccccc2)on1 (stereo not drawn)	none
CC[C@H](C)[C@H](NC(N)=O)C(=O)Nc1ccc(S(=O)(=O)NC(C)C)cc1	CHRM4 antagonist 29.8
COc1cccc(CNC(=O)c2nnn(CC(=O)Nc3cccc(C)c3)c2N)c1	none
CCCc1nnc(SCC(=O)Nc2cccc(Cl)c2Cl)o1	none
CCc1cccc(C)c1NC(=O)C1=C(C(=O)O)CCCC1	CHRM4 antagonist 28
CCOC(=O)c1c(-c2ccc(C)cc2)csc1NC(=O)/C(C#N)=C/c1ccc(O)c(OC)c1	none
O=C(NNC(=O)c1cc(-c2cccc(Br)c2)nc2ccccc12)c1csc(N2CCOCC2)n1	none
CC(C)(C)NC(=O)CN(Cc1ccc2c(c1)OCO2)C(=O)CNS(=O)(=O)c1ccc(F)cc1	CHRM5 PAM 27, CHRM4 PAM 45
CC(=O)N(Cc1ccccc1)c1ccc(C(=O)O)cc1	CHRM5 PAM 25
CC(C)(CNC(=S)NCCc1ccccc1)CNC(=S)NCCc1ccccc1	CHRM5 antagonist 28
COc1ccc(C(=O)Nc2cc(-c3ccccc3)nn2-c2ccccc2F)cc1	CHRM5 PAM 25
O=C(CNCC1(N2CCOCC2)CCCCC1)Nc1ccc(Cl)cc1	CHRM5 PAM 18.3
COc1cccc(C(=O)Oc2cc3c4c(c2)C(C)=CC(C)(C)N4C(=O)C3=O)c1	CHRM5 antagonist 46.0, CHRM5 agonist 56.6
